Assays:
[1] = Inhibition of gamma secretase in mouse Neuro2 cells expressing endogenous levels of amyloid precursor protein assessed as reduction in Abeta42 levels incubated for 18 hrs by sandwich ELISA; format: cell-based
Outline: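 IC50 as concentration reducing Aβ42 by 50%; mean of at least 2 determinations; mouse assay.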

Gamma-secretase = assay: Inhibition of gamma secretase in human SKNBE2 cells expressing human APP695 assessed as reduction in Abeta42 levels incubated for 18 hrs by sandwich ELISA
[2] = Drug concentration in mouse brain at 30 mg/kg, po measured after 4 hrs by LC/MS/MS method; format: ADME, organism-based; conditions: read-out: Drug uptake
Outline: (§1)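 Mice dosed orally at 30 mg/kg; plasma and brain sampled 4 h post-dose; compound quantified by qualified research LC–MS/MS; brain/plasma ratio at 4 h.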

[3] = Drug concentration in mouse plasma at 30 mg/kg, po measured after 4 hrs by LC/MS/MS method; format: ADME, organism-based; outline: as §1
Mus musculus [4] = assay: In vivo inhibition of gamma secretase in mouse assessed as assessed as reduction in Abeta42 levels in brain at 30 mg/kg, po measured after 4 hrs relative to control; format: functional
Mus musculus [5] = assay: In vivo inhibition of gamma secretase in mouse increase in Abeta38 levels in brain at 30 mg/kg, po measured after 4 hrs relative to control; set-up: scale not given: the % may be the effect or the level left

Structure (SMILES) | IC50 [1] | IC50 (Gamma-secretase) | concentration at 4 h [2] | concentration at 4 h [3] | inhibition in vivo at 30 mg/kg (Mus musculus [4]) | Activity (Mus musculus [5])
COc1cc(Nc2cccn3cc(-c4ccc(F)cc4)nc23)ccc1C#N | > 10000 nM |  |  |  |  | 
Cn1c(-c2nc3n(n2)CCCC3c2ccccc2C(F)(F)F)cc2cc(C#N)ccc21 (racemic) | > 10000 nM | 4000 nM |  |  |  | 
COc1nc(Nc2cccc3c2nc(-c2cccc(C(F)(F)F)c2)n3C)ccc1-n1cnc(C)c1 | 7 nM |  |  |  |  | 
COc1cc2[nH]c(-c3nc4n(n3)CCCC4c3ccccc3C(F)(F)F)cc2cc1C#N (racemic) | 166 nM | 107 nM |  |  |  | 
COc1cc(Nc2cccn3cc(-c4ccc(F)cc4)nc23)ccc1-n1cnc(C)c1 | 182 nM |  |  |  |  | 
COc1c(C#N)ccc2[nH]c(-c3nc4n(n3)CCO[C@@H]4c3ccccc3C(F)(F)F)cc12 | 295 nM | 603 nM |  |  |  | 
COc1c(C#N)ccc2[nH]c(-c3cn4c(n3)C(C(C)c3ccc(F)cc3)OCC4)cc12 (stereo not drawn) | 339 nM | 219 nM |  |  |  | 
COc1c(C#N)ccc2[nH]c(-c3cn4c(n3)C(c3ccc(F)cc3C)CCC4)cc12 (racemic) | 50 nM | 112 nM | 1.9 µM | 4.5 µM | 51% | 17%
COc1c(C#N)ccc2[nH]c(-c3cn4c(n3)[C@@H](c3ccccc3C(F)(F)F)OCC4)cc12 | 251 nM | 347 nM |  |  |  | 
Cc1cn(-c2ccc3[nH]c(-c4nc5n(n4)CCCC5c4ccccc4C(F)(F)F)cc3c2)cn1 (stereo not drawn) | 46 nM |  |  |  |  | 
COc1c(C#N)ccc2[nH]c(-c3nc4n(n3)CCO[C@H]4c3ccccc3C(F)(F)F)cc12 | 42 nM | 45 nM | 10.5 µM | 5.4 µM | 46% | 39%
COc1c(C#N)ccc2[nH]c(-c3cn4c(n3)[C@H](c3ccccc3Cl)C[C@@H](C)C4)cc12 (racemic) |  | 15 nM |  |  |  | 
Cc1cn(-c2ccc3[nH]c(-c4nc(-c5cccc(C(F)(F)F)c5)n(C)n4)cc3c2)cn1 | 85 nM |  |  |  |  | 
COc1c(C#N)ccc2[nH]c(-c3cn4c(n3)[C@H](c3ccccc3Cl)O[C@H](C)C4)cc12 |  | 17 nM |  |  |  | 
COc1c(C#N)ccc2[nH]c(-c3nc4n(n3)CCO[C@H]4c3cc(C(F)(F)F)ccc3F)cc12 | 107 nM | 98 nM |  |  |  | 
COc1c(C#N)ccc2[nH]c(-c3nc4n(n3)CCCC4c3ccccc3C(F)(F)F)cc12 (racemic) | 36 to 38 nM | 36 nM |  |  |  | 
COc1c(C#N)ccc2[nH]c(-c3nc4n(n3)CCO[C@H]4c3ccc(F)cc3C)cc12 | 34 nM | 32 nM | 1.71 µM | 1.52 µM | 5% | -12%
COc1c(C#N)ccc2[nH]c(-c3cn4c(n3)[C@H](c3c(F)cccc3C(F)(F)F)OCC4)cc12 | 42 nM | 36 nM | 18.7 µM | 11.3 µM | 40% | 136%
N#Cc1ccc2cc(-c3nc4n(n3)CCCC4c3ccccc3C(F)(F)F)[nH]c2c1 (racemic) | 8500 nM | 3980 nM |  |  |  | 
N#Cc1ccc2[nH]c(-c3nc4n(n3)CCCC4c3ccccc3C(F)(F)F)cc2c1 (racemic) | 186 nM | 117 nM |  |  |  | 
COCc1ccccc1[C@@H]1OCCn2cc(-c3cc4c(OC)c(C#N)ccc4[nH]3)nc21 | 85 nM | 110 nM |  |  |  | 
COc1c(C#N)ccc2[nH]c(-c3cn4c(n3)C(c3ccccc3Cl)CC(O)(CO)C4)cc12 (stereo not drawn) |  | 39 nM |  |  |  | 
COc1c(C#N)ccc2[nH]c(-c3cn4c(n3)[C@H](c3ccccc3Cl)O[C@@H](C)C4)cc12 |  | 66 nM |  |  |  | 
COc1nc(/C=C/c2nc3n(n2)CCC[C@H]3c2ccccc2C(F)(F)F)ccc1-n1cnc(C)c1 [E-2212] | 11 nM |  |  |  |  | 
COc1c(C#N)ccc2[nH]c(-c3nc4n(n3)CCOC4c3ccccc3C(F)(F)F)cc12 (racemic) | 41 nM | 72 nM |  |  |  | 
COc1cc(/C=C/c2nc3n(n2)CCC[C@H]3c2ccccc2C(F)(F)F)ccc1C#N | 275 nM |  |  |  |  | 
COc1c(C#N)ccc2[nH]c(-c3cn4c(n3)C(c3ccccc3Cl)CC(C)(O)C4)cc12 (stereo not drawn) |  | 22 nM |  |  |  | 
